Reference: ChEMBL document CHEMBL4130487, “A pentanoic acid derivative targeting matrix metalloproteinase-2 (MMP-2) induces apoptosis in a chronic myeloid leukemia cell line” (Eur J Med Chem, 2017)

What was measured:
[1] = system: K562; assay: Anti-invasive activity against human K562 cells assessed as at 2.5 uM after 24 hrs by CyQuantGR dye based fluorimetric QCM EC matrix assay relative to control; assay type: functional; conditions: K562, 24 h
In short: (§1)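 K562 cells (1X10^6 cells/ml) starved overnight in FBS-free medium, then placed in inserts in FBS-free medium with 5% BSA, with 5% FBS medium below as chemoattractant. Treated at 2.5, 5 and 10 μM in triplicate for 24 h alongside an untreated control. Invaded cells were detached, stained with CyQuantGR and read by fluorescence (ex 480/em 520 nm). Results given as % of control, mean ± SD.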

[2] = system: K562; assay: Anti-invasive activity against human K562 cells after 24 hrs by CyQuantGR dye based fluorimetric QCM EC matrix assay; assay type: functional, cell-based; in short: as §1
[3] = system: K562; assay: Induction of apoptosis in human K562 cells assessed as late apoptotic cells at 10 uM after 48 hrs by Annexin V-FITC/propidium iodide staining based flow cytometry (reference value: 0.3%); assay type: functional
[4] = system: K562; assay: Downregulation of MMP2 protein expression in human K562 cells assessed as MMP2 negative population at 10 uM after 48 hrs by FITC staining based flow cytometry (reference value: 1.6%)
[5] = system: PBMC; assay: Cytotoxicity against human PBMC assessed as reduction in cell viability after 48 hrs by MTT assay; assay type: cell-based
In short: (§2)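 A549, MDA-MB-231, K562, U937 and PBMC (PBMC from healthy donors) seeded at 1×10^3 cells/well and left 24 h, then exposed to compounds for 48 h at 37 °C, 5% CO2. Adherent lines were grown in DMEM, the others in RPMI-1640 with 10% heat-inactivated FBS. MTT read-out; viability expressed as % of untreated control. IC50 taken as the concentration giving 50% viability loss.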

[6] = system: K562; assay: Downregulation of MMP2 protein expression in human K562 cells assessed as MMP2 positive population at 5 uM after 48 hrs by FITC staining based flow cytometry (reference value: 98.4%)
[7] = molecular target: Matrix metalloproteinase-9 (Homo sapiens, UniProt P14780); assay: Inhibition of recombinant human MMP9 (Phe107 to Pro449 residues) expressed in Escherichia coli using Ac-Pro-Leu-Gly-S-Leu-Leu-Gly-OEt as substrate after 1 hr measured at 1 min time interval for 30 mins by microplate photometric method
In short: (§3)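 Commercial MMP kits; compound preincubated with enzyme before chromogenic substrate was added. Reactions at 37 °C for 1 h, with at least six inhibitor concentrations in triplicate. Absorbance at 410 nm read every 1 min for 30 min. NNGH used as reference inhibitor. IC50 taken from semi-logarithmic dose-response plots.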

[8] = system: A549; assay: Cytotoxicity against human A549 cells assessed as reduction in cell viability after 48 hrs by MTT assay; assay type: functional, cell-based; conditions: A549, 48 h; in short: as §2
[9] = system: K562; assay: Cytotoxicity against human K562 cells assessed as reduction in cell viability after 48 hrs by MTT assay; assay type: functional, cell-based; conditions: K562, 48 h; in short: as §2
[10] = system: K562; assay: Induction of apoptosis in human K562 cells assessed as late apoptotic cells at 5 uM after 48 hrs by Annexin V-FITC/propidium iodide staining based flow cytometry (reference value: 0.3%); assay type: functional
[11] = system: K562; assay: Cell cycle arrest in human K562 cells assessed as accumulation at sub-G1 phase at 5 uM after 24 hrs by propidium iodide staining based flow cytometry (reference value: 1%)
[12] = system: K562; assay: Anti-invasive activity against human K562 cells at 10 uM after 24 hrs by CyQuantGR dye based fluorimetric QCM EC matrix assay relative to control; assay type: functional; conditions: K562, 24 h; in short: as §1
[13] = system: K562; assay: Cell cycle arrest in human K562 cells assessed as accumulation at G1/S-phase at 10 uM after 24 hrs by propidium iodide staining based flow cytometry (reference value: 21.8%)
[14] = molecular target: T1, Interstitial collagenase (Homo sapiens, UniProt P03956); assay: Inhibition of recombinant human MMP1 (Phe100 to Gln268 residues) using Ac-Pro-Leu-Gly-S-Leu-Leu-Gly-OEt as substrate after 1 hr measured at 1 min time interval for 30 mins by microplate photometric method; in short: as §3
T1 sequence (P03956 whole entry): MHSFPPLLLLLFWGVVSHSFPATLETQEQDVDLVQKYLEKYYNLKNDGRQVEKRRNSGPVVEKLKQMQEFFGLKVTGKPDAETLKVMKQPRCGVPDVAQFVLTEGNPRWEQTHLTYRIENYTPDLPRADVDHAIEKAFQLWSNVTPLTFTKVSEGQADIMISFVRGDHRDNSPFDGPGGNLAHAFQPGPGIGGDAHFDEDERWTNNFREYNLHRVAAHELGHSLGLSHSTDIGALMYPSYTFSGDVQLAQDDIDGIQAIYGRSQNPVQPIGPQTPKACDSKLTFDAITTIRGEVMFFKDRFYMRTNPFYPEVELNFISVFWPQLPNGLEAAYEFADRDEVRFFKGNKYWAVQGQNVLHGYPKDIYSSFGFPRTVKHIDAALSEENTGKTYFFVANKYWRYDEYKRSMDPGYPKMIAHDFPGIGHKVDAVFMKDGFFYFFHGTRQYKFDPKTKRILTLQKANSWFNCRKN

[15] = system: K562; assay: Cell cycle arrest in human K562 cells assessed as accumulation at sub-G1 phase at 2.5 uM after 24 hrs by propidium iodide staining based flow cytometry (reference value: 1%)
[16] = system: K562; assay: Cell cycle arrest in human K562 cells assessed as accumulation at G2/M-phase at 2.5 uM after 24 hrs by propidium iodide staining based flow cytometry (reference value: 35.3%)
[17] = system: K562; assay: Downregulation of MMP2 protein expression in human K562 cells assessed as MMP2 negative population at 2.5 uM after 48 hrs by FITC staining based flow cytometry (reference value: 1.6%)
[18] = molecular target: Matrix metalloproteinase-14 (Homo sapiens, UniProt P50281); assay: Inhibition of recombinant human MMP14 (Tyr112 to Arg298 residues) expressed in Escherichia coli using Ac-Pro-Leu-Gly-S-Leu-Leu-Gly-OEt as substrate after 1 hr measured at 1 min time interval for 30 mins by microplate photometric method; in short: as §3
[19] = system: K562; assay: Anti-invasive activity against human K562 cells at 5 uM after 24 hrs by CyQuantGR dye based fluorimetric QCM EC matrix assay relative to control; assay type: functional; conditions: K562, 24 h; in short: as §1
[20] = system: K562; assay: Induction of apoptosis in human K562 cells assessed as live cells at 2.5 uM after 48 hrs by Annexin V-FITC/propidium iodide staining based flow cytometry (reference value: 90.1%); assay type: functional
[21] = system: K562; assay: Cell cycle arrest in human K562 cells assessed as accumulation at G1/S-phase at 5 uM after 48 hrs by propidium iodide staining based flow cytometry (reference value: 21.8%); assay type: functional
[22] = system: K562; assay: Cell cycle arrest in human K562 cells assessed as accumulation at sub-G1 phase at 10 uM after 48 hrs by propidium iodide staining based flow cytometry (reference value: 1%); assay type: functional

Matrix metalloproteinase-9, sequence (P14780 whole entry): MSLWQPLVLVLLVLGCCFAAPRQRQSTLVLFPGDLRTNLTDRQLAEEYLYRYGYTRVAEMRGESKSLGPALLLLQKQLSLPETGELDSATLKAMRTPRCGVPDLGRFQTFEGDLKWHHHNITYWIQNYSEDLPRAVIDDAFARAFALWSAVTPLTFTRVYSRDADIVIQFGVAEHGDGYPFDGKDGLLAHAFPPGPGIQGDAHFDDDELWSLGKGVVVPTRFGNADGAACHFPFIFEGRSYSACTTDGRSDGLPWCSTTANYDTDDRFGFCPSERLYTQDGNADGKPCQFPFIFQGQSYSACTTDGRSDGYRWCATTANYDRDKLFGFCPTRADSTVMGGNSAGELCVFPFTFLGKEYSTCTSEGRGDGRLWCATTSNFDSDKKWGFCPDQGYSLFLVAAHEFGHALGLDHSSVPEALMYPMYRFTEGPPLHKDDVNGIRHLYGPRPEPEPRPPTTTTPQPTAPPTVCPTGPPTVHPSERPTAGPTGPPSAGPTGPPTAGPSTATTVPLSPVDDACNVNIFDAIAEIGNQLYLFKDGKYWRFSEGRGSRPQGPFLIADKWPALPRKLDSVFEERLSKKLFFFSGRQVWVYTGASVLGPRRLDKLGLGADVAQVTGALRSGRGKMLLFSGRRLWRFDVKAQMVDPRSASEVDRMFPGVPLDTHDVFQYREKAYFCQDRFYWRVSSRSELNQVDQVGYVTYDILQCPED

For `CCCCCNC(=O)CC[C@H](NS(=O)(=O)c1ccc([N+](=O)[O-])cc1)C(=O)O`, the inhibition at 2.5 µM [1] was 12.4%, the Activity [2] was “Dose-dependent effect” and the Activity [3] was 10.3%. It also gave an Activity [4] of 84.4%, an IC50 [5] greater than 1000 µM and an Activity [6] of 18.9%. It also gave an IC50 [7] of 6.8 µM, an IC50 [8] of 206 µM and an IC50 [9] of 17.9 µM. It also gave an Activity [10] of 8.5%, an Activity [11] of 2.4% and an inhibition at 10 µM [12] of 24.1%. For the same compound, the Activity [13] was 14%, the IC50 [14] was greater than 500 µM and the Activity [15] was 1.4%. The Activity [16] was 36%, the Activity [17] was 73.7% and the IC50 [18] was 436 µM. It also gave an inhibition at 5 µM [19] of 14.2%, an Activity [20] of 73.5% and an Activity [21] of 19.6%. The Activity [22] was 4.6%.
